Screening data from PubChem.
PDI inh: blocks human protein disulfide isomerase activity | PDI insulin aggregation turbidity, A650, 90 min | 0.052% of 350,000 active | inhibition, % at 10 µM | P07237 | AID 588391;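 active means mean inhibition across replicates of 30% or more, whatever share of single replicates reach that level; inconclusive means mean inhibition below 30% while every single replicate reaches 30%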
Target sequence (P07237 whole entry, looked up): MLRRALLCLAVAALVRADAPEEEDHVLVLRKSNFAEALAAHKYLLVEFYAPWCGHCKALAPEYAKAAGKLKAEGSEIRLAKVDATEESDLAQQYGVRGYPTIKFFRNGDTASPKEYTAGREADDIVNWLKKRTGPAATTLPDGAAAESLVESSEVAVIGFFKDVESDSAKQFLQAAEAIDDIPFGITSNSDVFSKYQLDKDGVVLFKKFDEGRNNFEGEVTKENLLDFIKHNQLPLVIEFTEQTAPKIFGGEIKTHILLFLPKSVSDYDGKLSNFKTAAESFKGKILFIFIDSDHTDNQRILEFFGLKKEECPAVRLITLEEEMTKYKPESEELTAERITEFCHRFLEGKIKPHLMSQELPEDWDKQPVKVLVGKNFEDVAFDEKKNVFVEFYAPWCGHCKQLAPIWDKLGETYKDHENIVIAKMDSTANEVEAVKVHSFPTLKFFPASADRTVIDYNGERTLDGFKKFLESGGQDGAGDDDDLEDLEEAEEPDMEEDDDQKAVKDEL
RAD52 anneal inh: blocks human RAD52 DNA annealing. P43351. AID 651710. inhibition, % at 18.7 µM. recombinant RAD52 DNA annealing, FRET fluorescence. 0.46% of 360,000 active;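 active means every replicate showing at least 50% inhibition; inconclusive means mean inhibition at least 50% but not in every replicate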
CAL PDZ FP-1: blocks peptide binding to the human CAL PDZ domain | 0.92% of 300,000 active | inhibition, % at 24.9 µM | purified CAL PDZ, TMR-peptide fluorescence polarization, 1 h | Q9HD26;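 active means mean inhibition of at least 30% with at least half of replicates also reaching 30%; inconclusive means no clear call, values can overlap the other calls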
CAL PDZ FP-2: blocks peptide binding to human CAL PDZ domain; 0.02% of 330,000 active; AID 504414; purified CAL PDZ, TMR-peptide fluorescence polarization, 1 h; inhibition, % at 20 µM; Q9HD26;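 active means highest replicate inhibition of at least 40%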
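Material: tagged CAL PDZ domain; buffer or medium: 25 mM sodium phosphate pH 7.4, 150 mM NaCl, TCEP, IgG, Thesit; compound dosing: single point, 20 µM; schedule: 1 h incubation at room temperature before polarization reading; measured by: FP readout, S and P plane fluorescence; read-out basis: percent inhibition from loss of millipolarization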
ERp5 block: blocks human ERp5 reductase activity on insulin; Q15084; ERp5 insulin aggregation, absorbance 650 nm, 90 min; inhibition, % at 9.99 µM; 0.05% of 350,000 active; AID 651711;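 active means mean replicate inhibition above about 25%, with every replicate also reaching it, limit read from the data, passing the limit was not always enough; inconclusive means only one of those two criteria met; inactive means neither criterion met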
RAD54 branch: blocks human RAD54 Holliday junction branch migration. Q92698. FAM/BHQ fluorescence. inhibition, % at 10.4 µM. 0.14% of 360,000 active. AID 602329;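 active means mean normalized replicate activity at least 40 and at least half of replicates scoring 40 or more; inconclusive means only one of the two criteria met; inactive means mean below 40 and under half of replicates reaching 40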;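 further: inhibitors cause a drop in the FAM fluorescence signal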
Hits are given with their value. Sampled rows, rich in hits. Any-hit rate of the full collection: about 1%.

How did CCC[C@@H](CN1CCC[C@H]1CN1C(N)=NC[C@@H]1Cc1ccccc1)N1C[C@@H](Cc2ccccc2)N(CCc2ccc(Cl)c(Cl)c2)C1=N do in these assays?
PDI inh: inactive; RAD52 anneal inh: 56; CAL PDZ FP-1: inactive; CAL PDZ FP-2: inactive; ERp5 block: inactive; RAD54 branch: inactive

What do the screens show for `CN(C(=O)c1cc2ccccc2oc1=O)C1(C)CCS(=O)(=O)C1` (centres undefined)?
PDI inh: inactive; RAD52 anneal inh: inactive; CAL PDZ FP-1: 47; CAL PDZ FP-2: inactive; ERp5 block: inactive

Results for CC(=O)N1[C@H](CO)[C@H](c2ccccc2)C12CN(C(=O)c1cnccn1)C2 ?
RAD52 anneal inh: inactive; ERp5 block: inactive

Results for Cc1ccc2c(c1)N(CC(=O)NCCCN1CCN(C)CC1)C(=O)CO2 ?
PDI inh: inactive; RAD52 anneal inh: inactive; CAL PDZ FP-1: 64.3; CAL PDZ FP-2: inactive; ERp5 block: inactive; RAD54 branch: inactive

How did O=C(Cn1ncc(Cl)c(Cl)c1=O)c1ccc(Cl)cc1 do in these assays?
PDI inh: inactive; CAL PDZ FP-1: inactive; CAL PDZ FP-2: inactive

How did CN(C)C(=O)c1ccc(-c2ccc(C3[C@H]4CNC[C@@H]3N4C(=O)Nc3cccc(Cl)c3)cc2)cc1 (some centres undefined) do in these assays?
RAD52 anneal inh: 56; ERp5 block: inactive

What do the screens show for `CC(C)CCC(CCN1CCCC1)c1ccc2c(c1)OCO2` (centres undefined)?
PDI inh: inactive; RAD52 anneal inh: inactive; CAL PDZ FP-1: 74; CAL PDZ FP-2: inactive; ERp5 block: inactive; RAD54 branch: inactive

How did CCCn1cnc2c(SCc3ccccc3)nc(N)nc21 do in these assays?
PDI inh: inactive; RAD52 anneal inh: inactive; CAL PDZ FP-1: inactive; CAL PDZ FP-2: inactive; ERp5 block: inactive; RAD54 branch: inactive

Results for Cc1cccc(C)c1NC(=S)N/N=C/c1c(Cl)cccc1Cl ?
PDI inh: inactive; RAD52 anneal inh: inactive; CAL PDZ FP-1: 33; CAL PDZ FP-2: inactive; ERp5 block: inactive

How did Cn1c(N)c(C(=O)COC(=O)CC2CC3CCC2C3)c(=O)n(C)c1=O (centres undefined) do in these assays?
PDI inh: inactive; RAD52 anneal inh: inactive; CAL PDZ FP-1: 88; CAL PDZ FP-2: inactive; ERp5 block: inactive; RAD54 branch: inactive

Results for COC(=O)c1cc(S(=O)(=O)Nc2cc(S(=O)(=O)N(C)C)ccc2C)oc1C ?
PDI inh: inactive; RAD52 anneal inh: inactive; CAL PDZ FP-1: inactive; CAL PDZ FP-2: inactive; ERp5 block: inactive

What do the screens show for `CC(=O)Nc1ccc(S(=O)(=O)NCCC(=O)Nc2cccc(Cl)c2)cc1`?
PDI inh: inactive; RAD52 anneal inh: inactive; CAL PDZ FP-1: inactive; CAL PDZ FP-2: inactive; ERp5 block: inactive; RAD54 branch: inactive

What do the screens show for `O=C1OC(COc2ccc(Br)cc2)CN1c1ccccc1` (centres undefined)?
PDI inh: inactive; RAD52 anneal inh: inactive; CAL PDZ FP-1: 87; CAL PDZ FP-2: inactive; ERp5 block: inactive

What do the screens show for `Oc1ccc(CN2CCN(Cc3ccccc3)CC2)c2cccnc12`?
PDI inh: inactive; CAL PDZ FP-1: inactive; CAL PDZ FP-2: inactive; RAD54 branch: inactive

How did COc1cc(-c2noc(CCCC(=O)Nc3cccnc3)n2)cc(OC)c1OC do in these assays?
PDI inh: inactive; RAD52 anneal inh: inactive; CAL PDZ FP-1: 68.9; CAL PDZ FP-2: inactive; ERp5 block: inactive

Results for CN(C)CC#Cc1ccc([C@@H]2[C@@H](CO)N3C(=O)CN(C(=O)Cc4cccnc4)C[C@@H]23)cc1 ?
RAD52 anneal inh: inactive; ERp5 block: inactive

How did COc1ccc(NC(=O)N(C)C[C@H]2OCCCC[C@@H](C)Oc3ccc(NC(=O)Cc4ccccc4)cc3C(=O)N([C@@H](C)CO)C[C@@H]2C)cc1 do in these assays?
RAD52 anneal inh: inactive; ERp5 block: inactive; RAD54 branch: inactive

What do the screens show for `C[C@@H]1CN([C@H](C)CO)S(=O)(=O)c2ccc(-c3ccncc3)cc2O[C@@H]1CN(C)C(=O)CC1CC1`?
RAD52 anneal inh: inactive; ERp5 block: inactive; RAD54 branch: inactive

Results for C[C@@H]1CN([C@@H](C)CO)C(=O)Cc2cc(NC(=O)c3ccncc3)ccc2O[C@@H]1CN(C)C(=O)Nc1cccc2ccccc12 ?
RAD52 anneal inh: inactive; ERp5 block: inactive; RAD54 branch: inactive

Results for C[C@@H]1CN([C@@H](C)CO)C(=O)c2cccc(NS(C)(=O)=O)c2O[C@H]1CN(C)C(=O)NC1CCCCC1 ?
RAD52 anneal inh: inactive; ERp5 block: inactive; RAD54 branch: inactive

Results for O=C(C[C@@H]1C=C[C@@H](NC(=O)Nc2ccc3c(c2)OCO3)[C@H](CO)O1)NCc1ccccc1 ?
RAD52 anneal inh: inactive; ERp5 block: inactive; RAD54 branch: inactive

Results for Cc1noc(C)c1NC(=O)N(C)C[C@@H]1Oc2ccc(NC(=O)NC(C)C)cc2C(=O)N([C@@H](C)CO)C[C@@H]1C ?
RAD52 anneal inh: inactive; ERp5 block: inactive; RAD54 branch: inactive

How did Cc1cc2c3c([nH]c2cc1S(=O)(=O)NCc1ccc(CN2CCCCCC2)o1)CC(C)(C)CC3=O do in these assays?
PDI inh: inactive; RAD52 anneal inh: inactive; CAL PDZ FP-1: 45.7; CAL PDZ FP-2: inactive; ERp5 block: inactive; RAD54 branch: inactive

What do the screens show for `CCOC(=O)NC(=O)COC(=O)CCCSc1nc2ccccc2s1`?
PDI inh: inactive; RAD52 anneal inh: inactive; CAL PDZ FP-1: inactive; CAL PDZ FP-2: 71; ERp5 block: inactive

Results for COC(=O)C[C@H]1CC[C@@H]2[C@@H](COc3ccc(NC(=O)c4cccc(Cl)c4)cc3C(=O)N2C)O1 ?
RAD52 anneal inh: inactive; ERp5 block: inactive; RAD54 branch: inactive

How did CN1/C(=C\C(=O)c2cccs2)Sc2ccccc21 do in these assays?
PDI inh: inactive; CAL PDZ FP-1: inactive; CAL PDZ FP-2: inactive; RAD54 branch: inactive

What do the screens show for `COc1ccccc1S(=O)(=O)N1C[C@@H]2N[C@H](C1)C2c1ccc(-c2ccccc2)cc1` (some centres undefined)?
RAD52 anneal inh: inactive; ERp5 block: inactive

How did O=C(CN1C(=O)COc2ccccc21)NCC1CCCO1 (centres undefined) do in these assays?
PDI inh: inactive; RAD52 anneal inh: inactive; CAL PDZ FP-1: inactive; CAL PDZ FP-2: inactive; ERp5 block: inactive; RAD54 branch: inactive

What do the screens show for `CCCNC(=O)[C@H]1[C@H](CO)[C@H]2Cn3c(ccc(/C=C/c4ccccc4)c3=O)[C@@H]1N2C(C)=O`?
RAD52 anneal inh: inactive; ERp5 block: 71; RAD54 branch: inactive

Results for COc1ccccc1-c1ccc([C@@H]2[C@@H]3CN(S(=O)(=O)c4ccc(-c5ccccc5)cc4)C[C@H]2N3)cc1 ?
RAD52 anneal inh: 88; ERp5 block: inactive

What do the screens show for `Nc1nc(N)c2cc(Sc3ccc4ccccc4c3)ccc2n1`?
PDI inh: inactive; RAD52 anneal inh: inactive; ERp5 block: inactive; RAD54 branch: inactive

How did O=C(N/N=C/c1cccnc1)c1cccc(F)c1 do in these assays?
PDI inh: inactive; RAD52 anneal inh: inactive; CAL PDZ FP-1: 52; ERp5 block: inactive; RAD54 branch: inactive

How did COc1ccc(C(=O)OC2C(OC)OCC(O)C2O)cc1 (centres undefined) do in these assays?
PDI inh: inactive; RAD52 anneal inh: inactive; CAL PDZ FP-1: 44.3; CAL PDZ FP-2: inactive; ERp5 block: inactive; RAD54 branch: inactive
